Columns and labels:
[1] = target: Serine/threonine-protein kinase Nek7 (Homo sapiens) (UniProt Q8TDX7); assay: Binding affinity to wild-type human full length NEK7 (M1 to S302 residues) expressed in Escherichia coli BL21 at 1 uM by Kinomescan method relative to control
Method in brief: (§1)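 Kinome-wide competition binding panel run by an outside provider, with each compound tested at a single concentration. Activity is read against the kinase panel.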

[2] = target: Phosphorylase b kinase gamma catalytic chain, liver/testis isoform (Homo sapiens) (UniProt P15735); assay: Binding affinity to wild-type human partial length PHKG2 (M1 to W300 residues) expressed in Escherichia coli BL21 at 1 uM by Kinomescan method relative to control
[3] = target: Ribosomal protein S6 kinase alpha-2 (Homo sapiens) (UniProt Q15349); assay: Binding affinity to wild-type human partial length C-terminal RSK2 kinase domain 2 (V402 to S715 residues) expressed in HEK293 cells at 1 uM by Kinomescan method relative to control; type: cell-based
[4] = target: Testis-specific serine/threonine-protein kinase 1 (Homo sapiens) (UniProt Q9BXA7); assay: Binding affinity to wild-type human full length TSSK1B (M1 to Q367 residues) expressed in Escherichia coli BL21 at 1 uM by Kinomescan method relative to control; method in brief: as §1
[5] = target: Casein kinase II subunit alpha' (Homo sapiens) (UniProt P19784); assay: Binding affinity to wild-type human full length CSNK2A2 (M1 to R350 residues) expressed in HEK293 cells at 1 uM by Kinomescan method relative to control; type: cell-based
Method in brief: (§2)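 Run as one kinome-wide competition binding panel with each compound at a single fixed concentration. Results were plotted as a kinome-wide selectivity map.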

[6] = tested on: Tyrosine-protein kinase ABL1 (Homo sapiens), P00519 [Q252H]; assay: Binding affinity to human phosphorylated ABL1 Q252H mutant expressed in HEK293 cells at 1 uM by Kinomescan method relative to control; type: cell-based
[7] = target: SNF-related serine/threonine-protein kinase (Homo sapiens) (UniProt Q9NRH2); assay: Binding affinity to wild-type human partial length SNRK (M1 to E339 residues) expressed in HEK293 cells at 1 uM by Kinomescan method relative to control; type: cell-based
[8] = target: Mitogen-activated protein kinase 13 (Homo sapiens) (UniProt O15264); assay: Binding affinity to wild-type human full length p38-delta (M1 to L365 residues) expressed in Escherichia coli BL21 at 1 uM by Kinomescan method relative to control; method in brief: as §1
[9] = target: SRSF protein kinase 2 (Homo sapiens) (UniProt P78362); assay: Binding affinity to wild-type human full length SRPK2 (M1 to S686 residues) expressed in Escherichia coli BL21 at 1 uM by Kinomescan method relative to control; method in brief: as §1
[10] = tested on: Tyrosine-protein kinase ABL1 (Homo sapiens), P00519 [Y253F]; assay: Binding affinity to human phosphorylated ABL1 Y253F mutant (S229 to K512 residues) expressed in HEK293 cells at 1 uM by Kinomescan method relative to control; type: cell-based
[11] = target: Serine/threonine-protein kinase 17A (Homo sapiens) (UniProt Q9UEE5); assay: Binding affinity to wild-type human partial length DRAK1 (R32 to E363 residues) expressed in Escherichia coli BL21 at 1 uM by Kinomescan method relative to control
[12] = target: Serine/threonine-protein kinase SIK1 (Homo sapiens) (UniProt P57059); assay: Binding affinity to wild-type human partial length SIK (M1 to Y304 residues) expressed in Escherichia coli BL21 at 1 uM by Kinomescan method relative to control
[13] = target: Serine/threonine-protein kinase Nek11 (Homo sapiens) (UniProt Q8NG66); assay: Binding affinity to wild-type human partial length NEK11 (M1 to E313 residues) expressed in HEK293 cells at 1 uM by Kinomescan method relative to control; type: cell-based
[14] = target: Serine/threonine-protein kinase Sgk1 (Homo sapiens) (UniProt O00141); assay: Binding affinity to wild-type human partial length SGK (I60 to L431 residues) expressed in HEK293 cells at 1 uM by Kinomescan method relative to control; type: cell-based
[15] = target: Inhibitor of nuclear factor kappa-B kinase subunit epsilon (Homo sapiens) (UniProt Q14164); assay: Binding affinity to wild-type human full length IKK-epsilon (M1 to V716 residues) expressed in HEK293 cells at 1 uM by Kinomescan method relative to control; type: cell-based
[16] = tested on: Proto-oncogene tyrosine-protein kinase receptor Ret (Homo sapiens), P07949 [M918T]; assay: Binding affinity to human partial length RET M918T mutant (E713 to D1014 residues) expressed in Escherichia coli BL21 at 1 uM by Kinomescan method relative to control
[17] = target: Serine/threonine-protein kinase DCLK2 (Homo sapiens) (UniProt Q8N568); assay: Binding affinity to wild-type human partial length DCAMKL2 (K273 to V664 residues) expressed in Escherichia coli BL21 at 1 uM by Kinomescan method relative to control
[18] = target: Serine/threonine-protein kinase 26 (Homo sapiens) (UniProt Q9P289); assay: Binding affinity to wild-type human full length MST4 (M1 to P416 residues) expressed in HEK293 cells at 1 uM by Kinomescan method relative to control; type: cell-based; method in brief: as §2
[19] = target: Ephrin type-A receptor 8 (Homo sapiens) (UniProt P29322); assay: Binding affinity to wild-type human partial length EPHA8 (Q608 to C920 residues) expressed in Escherichia coli BL21 at 1 uM by Kinomescan method relative to control
[20] = target: LIM domain kinase 1 (Homo sapiens) (UniProt P53667); assay: Binding affinity to wild-type human full length LIMK1 (M1 to D647 residues) expressed in Escherichia coli BL21 at 1 uM by Kinomescan method relative to control; method in brief: as §2
[21] = target: Ephrin type-B receptor 6 (Homo sapiens) (UniProt O15197); assay: Binding affinity to wild-type human partial length EPHB6 (Q634 to P948 residues) expressed in HEK293 cells at 1 uM by Kinomescan method relative to control; type: cell-based
[22] = target: Maternal embryonic leucine zipper kinase (Homo sapiens) (UniProt Q14680); assay: Binding affinity to wild-type human full length MELK (M1 to V651 residues) expressed in Escherichia coli BL21 at 1 uM by Kinomescan method relative to control; method in brief: as §2
[23] = target: Tyrosine-protein kinase ABL2 (Homo sapiens) (UniProt P42684); assay: Binding affinity to wild-type human ABL2 (A248 to G542 residues) expressed in Escherichia coli BL21 at 1 uM by Kinomescan method relative to control
[24] = target: Mitogen-activated protein kinase kinase kinase 15 (Homo sapiens) (UniProt Q6ZN16); assay: Binding affinity to wild-type human partial length MAP3K15 (T625 to L932 residues) expressed in HEK293 cells at 1 uM by Kinomescan method relative to control; type: cell-based
[25] = target: Bone morphogenetic protein receptor type-2 (Homo sapiens) (UniProt Q13873); assay: Binding affinity to wild-type human partial length BMPR2 (R179 to Q526 residues) expressed in HEK293 cells at 1 uM by Kinomescan method relative to control; type: cell-based

| SMILES | Activity [1] [%] | Activity [2] [%] | Activity [3] [%] | Activity [4] [%] | Activity [5] [%] | Activity [6] [%] | Activity [7] [%] | Activity [8] [%] | Activity [9] [%] | Activity [10] [%] | Activity [11] [%] | Activity [12] [%] | Activity [13] [%] | Activity [14] [%] | Activity [15] [%] | Activity [16] [%] | Activity [17] [%] | Activity [18] [%] | Activity [19] [%] | Activity [20] [%] | other results |
| --- | --- | --- | --- | --- | --- | --- | --- | --- | --- | --- | --- | --- | --- | --- | --- | --- | --- | --- | --- | --- | --- |
| CCC(=O)Nc1ccc(C(=O)Nc2ccc(Nc3ncc4c(n3)N(C)c3ccc(C)cc3C(=O)N4C)cc2)cc1 | 95 | 88 | 100 | 89 | 83 | 61 | 75 | 97 | 100 | 3.5 | 100 | 81 | 96 | 79 | 68 | 71 | 81 | 98 | 80 | 70 | Activity [21]: 77%; Activity [22]: 78%; Activity [23]: 78%; Activity [24]: 62%; Activity [25]: 77% |
| C=CC(=O)Nc1ccc(C(=O)Nc2ccc(Nc3ncc4c(n3)N(C)c3ccc(C)cc3C(=O)N4C)cc2)cc1 | 100 | 100 | 100 | 100 | 100 | 85 | 100 | 84 | 99 | 100 | 93 | 95 | 100 | 100 | 88 | 87 | 78 | 100 | 91 | 100 | Activity [21]: 96%; Activity [22]: 97%; Activity [23]: 95%; Activity [24]: 100%; Activity [25]: 95% |

Source: ChEMBL document CHEMBL4184148 (Bioorg Med Chem Lett, 2017)
